The results in this text go back to ChEMBL document CHEMBL1124597, “Quinones. 4. Novel eicosanoid antagonists: synthesis and pharmacological evaluation” (J Med Chem, 1989).

What all share (format): functional
The species named for assay [1] is Oryctolagus cuniculus. Nature of the assay: In vitro percent inhibition against U-44,069 (10e-7 M) induced contraction of rabbit aorta at 10e-5 M concentration. An outline of the steps: (§1)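 Rabbit aortic strips (2-3 mm × 3 cm) in Krebs-Henseleit, 37 °C, 95% O2/5% CO2, 2 g resting tension, isometric recording. Drugs (final 10⁻⁵ to 10⁻⁸ M, 0.01% DMSO) added 10 min before U-44069 (2-6 nM, about 50% of the 30 mM KCl contraction). Percent inhibition, or concentration reducing contraction by 50%; duplicate means.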

For assay [2], the species on record is Oryctolagus cuniculus. Nature of the assay: In vitro concentration that reduced U-44069-induced contraction of the rabbit aorta by 50%. In a few lines:
as §1

Assay [3] is filed under the species Oryctolagus cuniculus. The experiment in a line: In vitro percent inhibition against U-44,069 (10e-7 M) induced contraction of rabbit aorta at 10e-6 M concentration. In a few lines: as §1
Assay [4] is filed under the species Oryctolagus cuniculus. The experiment in a line: In vitro percent inhibition against U-44,069 (10e-7 M) induced contraction of rabbit aorta at 10e-7 M concentration. In a few lines: as §1

For the compound `CC1=C(C)C(=O)C(C(CCCCCc2nnn[nH]2)c2ccccc2)=C(C)C1=O` (stereo unspecified), the Inhibition in the assay listed under Oryctolagus cuniculus [1] came to 2%.
`CC1=C(C)C(=O)C(C(CCCCCCCCC(=O)O)c2ccccc2)=C(C)C1=O` (stereo unspecified) came in with an Inhibition in the assay filed under Oryctolagus cuniculus [1] of 41%.
Still for that read-out and setting: as for `CC1=C(C)C(=O)C(C(CCCC#CC(=O)O)c2ccccc2)=C(C)C1=O` (stereo unspecified), the figure is 72%; as for `CC1=C(C)C(=O)C(C(CCCCCC(=O)NCC(=O)O)c2ccccc2)=C(C)C1=O` (stereo unspecified), 0%.
In the case of `CC1=C(C)C(=O)C(C(CCCCCC(=O)O)c2cccc(F)c2)=C(C)C1=O` (stereo unspecified), the figures for the Inhibition in the assay listed under Oryctolagus cuniculus [1] and in the assay filed under Oryctolagus cuniculus [3] were 100% and 31%, respectively. The compound also showed an IC50 in the assay filed under Oryctolagus cuniculus [2] of 1900 nM.
With `CC1=C(C)C(=O)C(C(CCCCCC(=O)O)c2ccc(C)cc2)=C(C)C1=O` (stereo unspecified), the Inhibition in the assay filed under Oryctolagus cuniculus [1] stood at 100%; in the assay listed under Oryctolagus cuniculus [3] it was 50%. The same compound displayed an IC50 in the assay filed under Oryctolagus cuniculus [2] of 1000 nM.
Turning to `CC1=C(C)C(=O)C(C(CCC(=O)NCC(=O)O)c2ccccc2)=C(C)C1=O` (stereo unspecified), the Inhibition in the assay listed under Oryctolagus cuniculus [1] came out at 0%.
In the case of `CC1=C(C)C(=O)C(C(CCCCCC(=O)O)c2cccc(C(F)(F)F)c2)=C(C)C1=O` (stereo unspecified), the Inhibition in the assay listed under Oryctolagus cuniculus [1] was 64%.
Take `CC1=C(C)C(=O)C(C(CCC(=O)O)c2ccccc2)=C(C)C1=O` (stereo unspecified): the Inhibition in the assay listed under Oryctolagus cuniculus [1] stood at 0%.
Same read-out and setting: as for `CC1=C(C)C(=O)C(C(C)CCCCCC(=O)O)=C(C)C1=O` (stereo unspecified), the figure is 0%.
Turning to `CC1=C(C(CCCCCC(=O)O)c2ccc(F)cc2)C(=O)c2ccccc2C1=O` (stereo unspecified), the Inhibition is listed as 100% in the assay filed under Oryctolagus cuniculus [1], 100% in the assay filed under Oryctolagus cuniculus [3] and 78% in the assay filed under Oryctolagus cuniculus [4].
In the case of `CC1=C(C)C(=O)C(C(CCOc2cccc(C(=O)O)c2)c2ccccc2)=C(C)C1=O` (stereo unspecified), in the assay filed under Oryctolagus cuniculus [1], the Inhibition stood at 2%.
As for `CC1=C(C(CCCCCC(=O)O)c2ccccc2)C(=O)c2ccccc2C1=O` (stereo unspecified), the Inhibition in the assay filed under Oryctolagus cuniculus [1] was determined as 100%; in the assay filed under Oryctolagus cuniculus [3], 99%; in the assay filed under Oryctolagus cuniculus [4], 20%. In the assay listed under Oryctolagus cuniculus [2], this compound came in with an IC50 of 240 nM.
Consider `CC1=C(C)C(=O)C(C(CCCCCC(=O)O)c2ccccc2C)=C(C)C1=O` (stereo unspecified), for which the Inhibition in the assay listed under Oryctolagus cuniculus [1] is listed as 99%; in the assay filed under Oryctolagus cuniculus [3] it was 0%. Further, half-maximal inhibition in the assay listed under Oryctolagus cuniculus [2] (IC50) was put at 3200 nM.
Consider `COc1ccccc1C(CCCCCC(=O)O)C1=C(C)C(=O)C(C)=C(C)C1=O` (stereo unspecified), for which, in the assay filed under Oryctolagus cuniculus [1], the Inhibition worked out at 0%.
With `CC1=C(C)C(=O)C(C(CCCCC(C)(C)C(=O)O)c2ccccc2)=C(C)C1=O` (stereo unspecified), the Inhibition in the assay listed under Oryctolagus cuniculus [1] is reported as 12%.
As for `CC1=C(C)C(=O)C(C(CCCCCC(N)=O)c2ccccc2)=C(C)C1=O` (stereo unspecified), the Inhibition in the assay filed under Oryctolagus cuniculus [1] was 6%.
Take `COc1ccc(C(CCCCCC(=O)O)C2=C(C)C(=O)C(C)=C(C)C2=O)cc1` (stereo unspecified): the Inhibition is 100% in the assay listed under Oryctolagus cuniculus [1] and 3% in the assay listed under Oryctolagus cuniculus [3]. This compound yielded an IC50 in the assay filed under Oryctolagus cuniculus [2] of 3000 nM.

The Inhibition is the drop in the measured response relative to a control, in per cent. A high value points to a response far below the control. As a reminder, the IC50 is the concentration that inhibits the measured activity by half. A high value points to a need for much substance.
